Data taken from ChEMBL document CHEMBL3407436, “Design and development of novel Mycobacterium tuberculosis L-alanine dehydrogenase inhibitors” (Eur J Med Chem, 2015).
Converted amounts (≈) assume the structure as drawn.

Tests used:
[1] = Inhibition of Mycobacterium tuberculosis AlaDH using L-alanine as substrate after 20 mins by spectrophotometry
Method in brief: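 125 mM glycine-KOH buffer pH 10.2, 1 mM NAD⁺, 50 mM L-alanine, enzyme at a level set by range finding; 20 min at 37°C. NADH formation from oxidative deamination monitored continuously at 340 nm. Compounds tested at 25 to 0.5 µM; background measured without enzyme. IC₅₀ by software analysis.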

[2] = system: Mycobacterium tuberculosis; assay: Antimycobacterial activity against Mycobacterium tuberculosis H37Rv ATCC 27294 after 28 days by agar dilution method; type: functional; settings: H37Rv ATCC 27294, 672 h
Method in brief: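 Two-fold serial dilutions incorporated into Middlebrook 7H11 agar with OADC, final 50 to 0.78 µg/mL. Inoculum from fresh 7H11 slants adjusted to 1 mg/mL wet weight in 0.05% Tween 80 saline, diluted 10^-2 (~10⁷ cfu/mL). 5 µL spotted per tube; 37 °C, read after 28 days. MIC = lowest concentration completely inhibiting growth; duplicates.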

[3] = Cytotoxicity against mouse RAW264.7 cells at 50 uM after 48 hrs by MTT assay; type: cell-based; settings: read-out: INH
Method in brief: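 RAW 264.7 cells grown in RPMI with 10% FBS plus penicillin/streptomycin to 80-90% confluency, seeded ~5,000 cells/well on poly-L-lysine plates, 24 h at 37°C, 5% CO₂. Compounds at 50 µM for 48 h; MTT (0.5 mg/ml) added for 3 h at 37°C; formazan read at 595 nm.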

[4] = system: Mycobacterium tuberculosis; assay: Antimycobacterial activity against dormant Mycobacterium tuberculosis H37Rv model assessed as log reduction at 10 ug/ml incubated for 7 days measured after 28 days in presence of nutrient deprived condition; type: functional
Method in brief: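 H37Rv grown in 7H9/OADC, pelleted, washed twice and resuspended in PBS in sealed bottles, starved 6 weeks at 37°C. Treated at 10 µg/ml for 7 days. Suspensions diluted 10-fold to 10^-6 in 7H9/OADC and plated in triplicate; 37°C for 28 days without agitation. Wells with visible growth scored positive, MPN calculated statistically.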

[5] = system: Mycobacterium tuberculosis; assay: Binding affinity to Mycobacterium tuberculosis AlaDH assessed as protein-ligand stabilization by measuring shift in melting temperature by differential scanning fluorimetry
Method in brief: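 Thermal shift assay on MTB L-AlaDH with Sypro Orange dye in a real-time PCR instrument. Samples equilibrated at 25°C for 3 min, then heated to 95°C in 0.1°C steps with fluorescence read at each step. Tm of protein-ligand complex compared with native protein Tm.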

SMILES	IC50 ([1]; read-out: IC50)	MIC [2]	cytotoxicity at 48 h, 50 µM [3]	FC [4]	IC50 [1]	ΔTm [5]
N=C1S/C(=C\c2ccc(OCc3ccccc3)cc2)C(=O)N1c1ccccc1[N+](=O)[O-]	15 µM	58 µM (≈ 25 µg/mL)	24.4%	2		
NC(=O)c1c(NC(=O)c2ccc(Oc3ccccc3)cc2)sc2c1CCN(C(=O)c1ccccc1)C2	1.11 µM	3.47 µM (≈ 1.73 µg/mL)	4.71%	2		
N=C1S/C(=C\c2ccc(OCc3ccccc3)cc2)C(=O)N1c1ccc([N+](=O)[O-])cc1	6.16 µM	7.23 µM (≈ 3.12 µg/mL)	17.3%			
COc1c(N2C[C@@H]3CCCN[C@@H]3C2)c(F)cc2c(=O)c(C(=O)O)cn(C3CC3)c12 [MOXIFLOXACIN]		1.24 µM (≈ 0.498 µg/mL)		2.5	Not Active	
CN1CCc2c(sc(NC(=O)c3ccc(OCc4ccccc4)cc3)c2C(N)=O)C1	1.22 µM	15.3 µM (≈ 6.47 µg/mL)	37.6%	2		
CC(=O)N1CCc2c(sc(NC(=O)c3ccc(Oc4ccccc4)cc3)c2C(N)=O)C1	0.66 µM	6.11 µM (≈ 2.66 µg/mL)	32.9%			
N=C1S/C(=C\c2ccc(OCc3ccccc3)cc2)C(=O)N1c1ccc(F)cc1	8.55 µM	7.72 µM (≈ 3.12 µg/mL)	10.5%	2		
Cc1ccc(C)c(N2C(=N)S/C(=C\c3ccc(OCc4ccccc4)cc3)C2=O)c1	1.34 µM	15.1 µM (≈ 6.26 µg/mL)	45.8%	2		4.6 °C
NC(=O)c1c(NC(=O)c2ccc(OCc3ccccc3)cc2)sc2c1CCN(C(=O)c1ccccc1)C2	0.8 µM	12.9 µM (≈ 6.62 µg/mL)	13.7%	2		
COc1ccc(NC(=O)N2CCc3c(sc(NC(=O)c4ccc([N+](=O)[O-])s4)c3C(N)=O)C2)cc1	8.17 µM					
CO[C@H]1/C=C/O[C@@]2(C)Oc3c(C)c(O)c4c(O)c(c(/C=N/N5CCN(C)CC5)c(O)c4c3C2=O)NC(=O)/C(C)=C\C=C\[C@H](C)[C@H](O)[C@@H](C)[C@@H](O)[C@@H](C)[C@H](OC(C)=O)[C@@H]1C [RIFAMPIN]		0.15 µM (≈ 0.123 µg/mL)		2	Not Active	
N=C1S/C(=C\c2ccc(OCc3ccccc3)cc2)C(=O)N1c1ccc(Cl)cc1Cl	3.49 µM	13.8 µM (≈ 6.27 µg/mL)	13.8%	2		
N=C1S/C(=C\c2ccc(OCc3ccccc3)cc2)C(=O)N1c1ncc([N+](=O)[O-])s1	6.77 µM					
CC(C)(C)OC(=O)N1CCc2c(sc(NC(=O)c3ccc(Cl)cc3)c2C(N)=O)C1	0.58 µM	1.79 µM (≈ 0.78 µg/mL)	37.3%			1.8 °C
CC(=O)N1CCc2c(sc(NC(=O)c3ccc(OCc4ccccc4)cc3)c2C(N)=O)C1	0.63 µM	1.56 µM (≈ 0.701 µg/mL)	11.6%	2		
NNC(=O)c1ccncc1 [ISONIAZID]		0.72 µM (≈ 0.0987 µg/mL)		1.2	Not Active	
CC(C)(C)OC(=O)N1CCc2c(sc(NC(=O)c3ccc(Oc4ccccc4)cc3)c2C(N)=O)C1	1.12 µM	6.33 µM (≈ 3.12 µg/mL)	26.9%	2		
NC(=O)c1c(NC(=O)c2ccc(Cl)cc2)sc2c1CCN(C(=O)c1ccccc1)C2	1.5 µM	28.5 µM (≈ 12.5 µg/mL)	42.5%	2		
CC(C)(C)OC(=O)N1CCc2c(sc(NC(=O)c3ccc(OCc4ccccc4)cc3)c2C(N)=O)C1	0.64 µM	1.53 µM (≈ 0.777 µg/mL)	52.1%	2		
N=C1S/C(=C\c2ccc(OCc3ccccc3)cc2)C(=O)N1c1ccc(Br)cc1	22.3 µM	3.35 µM (≈ 1.56 µg/mL)	7.83%			

SMILES	IC50 ([1]; read-out: IC50)	MIC [2]	cytotoxicity at 48 h, 50 µM [3]	FC [4]	IC50 [1]	ΔTm [5]
CN1CCc2c(sc(NC(=O)c3ccc(Cl)cc3)c2C(N)=O)C1	0.67 µM	8.95 µM (≈ 3.13 µg/mL)	38.5%	2		
CN1CCc2c(sc(NC(=O)c3ccc(Oc4ccccc4)cc3)c2C(N)=O)C1	0.73 µM	1.85 µM (≈ 0.754 µg/mL)	58.9%	2		
NC(=O)c1c(NC(=O)c2ccc(OCc3ccccc3)cc2)sc2c1CCN(Cc1ccccc1)C2	0.81 µM	12.6 µM (≈ 6.26 µg/mL)	24%	2		
N=C1S/C(=C\c2ccc(OCc3ccccc3)cc2)C(=O)N1c1ccccn1	2.12 µM	8.06 µM (≈ 3.12 µg/mL)	37.2%	2		
N=C1S/C(=C\c2ccc(OCc3ccccc3)cc2)C(=O)N1c1ccccc1	2.27 µM	16.2 µM (≈ 6.26 µg/mL)	37.9%			
N=C1S/C(=C\c2ccc(OCc3ccccc3)cc2)C(=O)N1c1ccc(Cl)cc1	7.01 µM	7.42 µM (≈ 3.12 µg/mL)	16.4%			
Cc1cccc(C)c1N1C(=N)S/C(=C\c2ccc(OCc3ccccc3)cc2)C1=O	1.74 µM	60.4 µM (≈ 25 µg/mL)	38.7%	2		1.4 °C
Cc1cccc(N2C(=N)S/C(=C\c3ccc(OCc4ccccc4)cc3)C2=O)n1	9.44 µM	1.94 µM (≈ 0.779 µg/mL)	25.1%			
N=C1S/C(=C\c2ccc(OCc3ccccc3)cc2)C(=O)N1c1cccc([N+](=O)[O-])c1	5.56 µM	14.5 µM (≈ 6.26 µg/mL)	52.9%			
NC(=O)c1c(NC(=O)c2ccc(Cl)cc2)sc2c1CCN(Cc1ccccc1)C2	1.14 µM	3.67 µM (≈ 1.56 µg/mL)	11.1%	2		
CC[C@@H](CO)NCCN[C@@H](CC)CO [ETHAMBUTOL]		7.64 µM (≈ 1.56 µg/mL)			Not Active	
CCc1nc(Nc2ccccc2)c2c3c(sc2n1)CCCC3	15.1 µM					
N=C1S/C(=C\c2ccc(OCc3ccccc3)cc2)C(=O)N1c1ncccn1	7.52 µM	4.02 µM (≈ 1.56 µg/mL)	26.6%			
N#C/C(=C\c1cccs1)c1nc2cc([N+](=O)[O-])ccc2[nH]1	21.3 µM					
CC(=O)N1CCc2c(sc(NC(=O)C3CC3)c2C(N)=O)C1	20.1 µM					
Cc1c(Cl)cccc1N1C(=N)S/C(=C\c2ccc(OCc3ccccc3)cc2)C1=O	13 µM	14.4 µM (≈ 6.26 µg/mL)	59.7%			
Cc1ccc(N2C(=N)S/C(=C\c3ccc(OCc4ccccc4)cc3)C2=O)c(C)c1	6.08 µM	1.88 µM (≈ 0.779 µg/mL)	36.8%			
CC(=O)N1CCc2c(sc(NC(=O)c3ccc(Cl)cc3)c2C(N)=O)C1	0.64 µM	4.13 µM (≈ 1.56 µg/mL)	38.4%			1.7 °C
NC(=O)c1c(NC(=O)c2ccc(Oc3ccccc3)cc2)sc2c1CCN(Cc1ccccc1)C2	0.78 µM	3.58 µM (≈ 1.73 µg/mL)	23.6%	2		
